DYRK1A inh = rat Dyrk1A kinase inhibitors, primary screen, biochemical, single point, plate reader; Dual specificity tyrosine-phosphorylation-regulated kinase 1A (Rattus norvegicus), Q63470; ADP-Glo luminescence, NFATc1 peptide; inhibition, % at 12.5 µM; 0.43% of 310,000 active; in the data active = inhibition above about 50%;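 also: plate controls were vehicle with enzyme for no effect and no enzyme for full effect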
CAL PDZ FP-1 = untagged CAL PDZ binding inhibitors, primary screen, biochemical, fluorescence polarization, HTS; 0.92% of 300,000 active; Golgi-associated PDZ and coiled-coil motif-containing protein (Homo sapiens), Q9HD26; purified CAL PDZ, TMR-peptide fluorescence polarization, 1 h; inhibition, % at 24.9 µM; AID 602252, 2012;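 active = mean inhibition of at least 30% with at least half of replicates also reaching 30%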;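 also: 0% = DMSO neutral control and 100% = excess unlabeled competitor peptide PRC23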
TbMetRS inhib = T. brucei MetRS inhibitors, primary screen, biochemical, luminescence | methionyl-tRNA synthetase (Trypanosoma brucei brucei) | purified T. brucei MetRS, ATP depletion, Kinase-Glo luminescence | inhibition, % at 11.9 µM | 0.4% of 360,000 active | AID 624268, 2012;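 active = inhibition above a per-plate cutoff of the control wells' mean inhibition plus 3 SD, cut at about 5.5% in these data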;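 also: 0% = DMSO wells median and 100% = median of wells with control inhibitor compound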
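Dosing: 11.9 µM single point; system: parasite MetRS enzyme; technique: luminescence of leftover ATP; times: 15 min enzyme-compound preincubation, 2 h reaction, 10 min detection, 25 °C; replicates: each compound tested once; read-out basis: percent inhibition relative to median high and low control wells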
PvdQ acylase = P. aeruginosa PvdQ acylase inhibitors, primary screen, biochemical, fluorescence, plate reader and imaging, single point; inhibition, % at 10 µM; 0.063% of 340,000 active; PvdQ acylase [Pseudomonas aeruginosa LESB58]; AID 488965, 2010; purified PvdQ acylase; in the data active = inhibition above about 30%, passing the limit was not always enough;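 also: 0% = vehicle neutral wells and 100% = reference inhibitor wells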
CAL PDZ FP-2 = CAL PDZ peptide-binding inhibitors, primary screen, biochemical, fluorescence polarization, Cer-tagged CAL PDZ, HTS; purified CAL PDZ, TMR-peptide fluorescence polarization, 1 h; inhibition, % at 20 µM; 0.02% of 330,000 active; AID 504414, 2011;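 active = highest replicate inhibition of at least 40%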;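 also: plate controls were DMSO neutral control wells for no effect and unlabeled competitor peptide control wells for full effect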
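Read-out basis: mP drop reported as inhibition | Assay system: Tagged CAL PDZ protein CerCALP, purified | Benchmarks: Unlabelled peptide for full inhibition, DMSO wells as neutral | Schedule: 1 h incubation at room temperature before polarization reading | Buffer or medium: Sodium phosphate/NaCl buffer pH 7.4 with TCEP, IgG, Thesit | Doses: Single point, 20 µM | Measured by: Fluorescence polarization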
CDK5 p35 inh = inhibitors of human CDK5/p35 kinase, primary screen, biochemical, single concentration; Cyclin-dependent kinase 5 (Homo sapiens) + Cyclin-dependent kinase 5 activator 1 (Homo …; Recombinant CDK5/p35, ADP-Glo luminescence, 60 min; inhibition, % at 10 µM; 0.01% of 330,000 active; AID 488839, 2010;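 active = highest replicate inhibition of at least 50% and at least 75% of replicates reaching 50%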;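 also: plate controls were DMSO neutral control for no effect and GW8510 at 10 µM for full effect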
Target sequence (Q00535 whole entry, looked up): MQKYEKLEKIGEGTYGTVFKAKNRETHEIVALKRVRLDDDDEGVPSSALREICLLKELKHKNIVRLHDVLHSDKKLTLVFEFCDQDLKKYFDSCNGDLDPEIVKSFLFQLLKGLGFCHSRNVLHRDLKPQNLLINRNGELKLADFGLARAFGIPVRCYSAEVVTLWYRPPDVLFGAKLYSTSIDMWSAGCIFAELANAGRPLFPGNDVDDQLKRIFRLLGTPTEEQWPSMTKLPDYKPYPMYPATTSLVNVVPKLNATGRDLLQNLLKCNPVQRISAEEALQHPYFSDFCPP
Target sequence (Q15078 whole entry, looked up): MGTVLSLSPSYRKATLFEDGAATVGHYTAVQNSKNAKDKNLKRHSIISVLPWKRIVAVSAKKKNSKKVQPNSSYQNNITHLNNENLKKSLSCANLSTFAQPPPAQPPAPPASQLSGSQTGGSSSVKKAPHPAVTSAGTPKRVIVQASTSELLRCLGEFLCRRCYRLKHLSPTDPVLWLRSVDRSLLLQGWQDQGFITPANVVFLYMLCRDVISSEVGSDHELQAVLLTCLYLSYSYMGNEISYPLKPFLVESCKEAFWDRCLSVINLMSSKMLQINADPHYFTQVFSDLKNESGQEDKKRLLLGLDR
TbMetRS confirm = T. brucei MetRS inhibitors, confirmation, biochemical, luminescence | shares compounds with TbMetRS inhib | T. brucei MetRS enzyme, luminescence (ATP depletion) | inhibition, % at 11.9 µM | 93% of 1,400 active; in the data active = inhibition above about 7%
Jurkat tox = Jurkat T cell cytotoxicity, cytotoxicity control for T. brucei MetRS inhibitor project, luminescence, high throughput | shares compounds with TbMetRS inhib | Jurkat cells viability, ATP luminescence | inhibition, % at 8.3 µM | 12% of 1,400 active; in the data active = inhibition above about 15%;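 also: 0% = vehicle and 100% = reference inhibitor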
TbMetRS FP orth = T. brucei MetRS inhibitors, orthogonal assay for T. brucei MetRS inhibitor project, biochemical, fluorescence polarization. AID 651607, 2012. shares compounds with TbMetRS inhib. inhibition, % at 11.9 µM. purified T. brucei MetRS. 44% of 1,400 active; in the data active = inhibition above about 17%;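 also: 0% = vehicle wells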
Active calls of the source: *; · = no result given. Sampled rows, rich in hits. Any-hit rate of the full collection: about 1.4%.

SMILES | DYRK1A inh | CAL PDZ FP-1 | TbMetRS inhib | PvdQ acylase | CAL PDZ FP-2 | CDK5 p35 inh | TbMetRS confirm | Jurkat tox | TbMetRS FP orth
O=C(NC(=S)NNC(=O)c1cnccn1)c1ccc(Cl)cc1 | -9 | -7 | 5.9* | -6 | -1 | 0 | 2 | 6 | -5
CC(=O)NC(c1cccc(F)c1)c1nc(-c2ccoc2)cs1 (stereo unspecified) | · | · | 0 | · | · | · | · | · | ·
COc1ccc(C(=O)OCC(=O)c2ccc3c(c2)NC(=O)CO3)cc1OC | · | -1 | 0 | -14 | -1 | 1 | · | · | ·
COc1ccc2c3c(n(C(=O)OC(C)(C)C)c2c1)C1CC=C(COC(C)=O)CN1CC3 (stereo unspecified) | · | · | -1 | · | · | · | · | · | ·
Nc1nc2ccccc2n1CCOc1ccc(Br)cc1 | 1 | -20 | 37* | -1 | -1 | -1 | 51* | 19* | 34*
Cc1ccc(SCCC(=O)N/N=C/c2cccnc2)cc1 | -5 | 3 | 11* | -8 | -3 | -2 | 32* | 11 | 21*
O=C(Cn1c(=O)oc2cc(S(=O)(=O)N3CCCC3)ccc21)Nc1cccc(C(F)(F)F)c1 | 13 | 1 | 1 | -10 | 0 | 0 | · | · | ·
COc1cccc(C(O)c2nc(-c3ccc(F)c(Cl)c3)cs2)c1 (stereo unspecified) | · | · | 0 | · | · | · | · | · | ·
Cc1csc(=O)n1CC(=O)OC(C)C(=O)Nc1ccc(N(C)C)cc1 (stereo unspecified) | 4 | -2 | -1 | -13 | -2 | -14 | · | · | ·
CCc1cccc(NC(=O)Cn2cc(C=O)c3ccccc32)c1 | -2 | 16 | 9.0* | -13 | 0 | -1 | 19* | 14 | 12
CC(=O)c1ccc(Nc2nc3ccccc3nc2NS(=O)(=O)c2cccs2)cc1 | -3 | 0 | 0 | -3 | -1 | -1 | · | · | ·
Cn1c(NCc2cc(Br)ccc2O)nc2ccccc21 | 7 | -3 | 41* | -3 | 0 | -2 | 58* | 6 | 24*
COc1ccc(/C(C#N)=C/c2cccnc2)cc1 | 31 | · | 6.1* | 74* | -5 | 2 | 15* | -1 | 8
COc1cc(/C=C2\SC(=S)N(NS(=O)(=O)c3ccc(C)cc3)C2=O)ccc1O | 11 | -9 | 5 | 9 | -6 | 1 | · | · | ·
CCOC1=C2[C@H](c3ccc(CC)cc3)N(S(=O)(=O)c3ccc(C)cc3)C[C@H]2C(C#N)(C#N)C(C#N)(C#N)C1 | · | · | -1 | · | · | · | · | · | ·
CCN(CC)S(=O)(=O)c1ccc(OC)c(NC(=O)c2ccc(-n3cncn3)c([N+](=O)[O-])c2)c1 | 4 | -2 | 37* | -8 | -3 | -2 | 81* | 1 | 50*
Cc1ccccc1NC1=C/C(=N\S(=O)(=O)c2cccs2)c2ccccc2C1=O | 2 | 1 | 0 | 8 | 2 | 2 | · | · | ·
COc1ccc2[nH]c(=O)c(CN(C(=O)NC3CCCCC3)C3CCCCC3)cc2c1 | -5 | -1 | 7.0* | -11 | -1 | 3 | 37* | 18* | 16
CCOC(=O)N1CCN(C(=O)c2[nH]c(C(F)(F)F)nc2-c2ccccc2)CC1 | · | · | 0 | · | · | · | · | · | ·
